The record followed here is ChEMBL document CHEMBL3045051 (Med Chem Res, 2011).

Calls of active or inactive are those of the source. The rule behind the calls is not given here.

For one assay, the system named is Influenza A virus. The assay can be described thus: Antiviral activity against Unidentified Influenza A virus (H1N2) infected MDCK cells assessed as inhibition of virus-induced cytopathicity. The class given is functional, organism-based. (In general: Damage to the host cells serves as the signal in cytopathic effect assays.)
A further assay concerns Feline coronavirus. Kind of assay: Antiviral activity against Feline coronavirus infected feline kidney crandell cells assessed as inhibition of virus-induced cytopathicity. It counts as functional, organism-based. The method, boiled down:
(§1)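 Confluent monolayers (feline kidney Crandell, Vero, HEL or HeLa, as named for each virus) were infected with 100 CCID50 of virus and allowed to adsorb for 1 h. Unbound virus was then removed, and cultures were incubated with test compound in serial dilutions (200, 40, 8 … µM). Cytopathicity was scored once untreated infected controls reached complete cytopathic effect.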

Assay [1] relates to Respiratory syncytial virus. Kind of assay: Antiviral activity against Respiratory syncytial virus infected human HeLa cells assessed as inhibition of virus-induced cytopathicity. The class given is functional, organism-based. The essentials: as §1
For assay [2], the system named is Coxsackievirus B4. Kind of assay: Antiviral activity against Human coxsackievirus B4 infected human HeLa cells assessed as inhibition of virus-induced cytopathicity. It counts as functional, organism-based. The essentials: as §1
Assay [3] deals with Coxsackievirus B4. The assay can be described thus: Antiviral activity against Human coxsackievirus B4 infected VERO cells assessed as inhibition of virus-induced cytopathicity. The class given is functional, organism-based. The method, boiled down:
as §1

The test system of assay [4] is Mammalian orthoreovirus 1. Kind of assay: Antiviral activity against Mammalian orthoreovirus 1 infected VERO cells assessed as inhibition of virus-induced cytopathicity. The class given is functional, organism-based. The method, boiled down: as §1
Another assay concerns Human respirovirus 3. The assay can be described thus: Antiviral activity against Human parainfluenza virus 3 infected Vero cells assessed as inhibition of virus-induced cytopathicity. The class given is functional, organism-based. The method, boiled down:
as §1

The test system of assay [5] is Vesicular stomatitis virus. Kind of assay: Antiviral activity against Vesicular stomatitis virus infected HEL cells assessed as inhibition of virus-induced cytopathicity. The class given is functional, organism-based.
Another assay relates to Vaccinia virus. Kind of assay: Antiviral activity against Vaccinia virus infected human HEL cells assessed as inhibition of virus-induced cytopathicity. The class given is functional, organism-based. As to conditions: Orthopoxvirus vaccinia.
Another assay has as its system Human alphaherpesvirus 2. Kind of assay: Antiviral activity against Human herpesvirus 2 strain G infected human HEL cells assessed as inhibition of virus-induced cytopathicity. It counts as functional, organism-based. The method, boiled down:
as §1

A further assay concerns Human alphaherpesvirus 1. The assay can be described thus: Antiviral activity against […] 1 KOS infected in human HEL cells assessed as inhibition of virus-induced cytopathicity. The class given is functional, organism-based. The essentials:
as §1

In a further assay the test system is Sindbis virus. The assay can be described thus: Antiviral activity against Sindbis virus infected Hela cells assessed as inhibition of virus-induced cytopathicity. The class given is functional, organism-based.
The subject of the next assay is Punta Toro virus. The assay can be described thus: Antiviral activity against Punta Toro virus infected Hela cells assessed as inhibition of virus-induced cytopathicity. It counts as functional, organism-based.
In assay [6] the test system is Vesicular stomatitis virus. Kind of assay: Antiviral activity against Vesicular stomatitis virus infected Hela cells assessed as inhibition of virus-induced cytopathicity. The class given is functional, organism-based.
Assay [7] can be described thus: Antioxidant activity assessed as inhibition of AAPH-induced lipid peroxidation at 1 X 10^-4 M. It counts as functional.
A short description of assay [8]: Antioxidant activity assessed as inhibition of AAPH-induced lipid peroxidation at 1 X 10^-5 M. It counts as functional.
In assay [9] the target is T1, Seed linoleate 13S-lipoxygenase-1 (Glycine max) (UniProt P08170).
T1 sequence (whole entry): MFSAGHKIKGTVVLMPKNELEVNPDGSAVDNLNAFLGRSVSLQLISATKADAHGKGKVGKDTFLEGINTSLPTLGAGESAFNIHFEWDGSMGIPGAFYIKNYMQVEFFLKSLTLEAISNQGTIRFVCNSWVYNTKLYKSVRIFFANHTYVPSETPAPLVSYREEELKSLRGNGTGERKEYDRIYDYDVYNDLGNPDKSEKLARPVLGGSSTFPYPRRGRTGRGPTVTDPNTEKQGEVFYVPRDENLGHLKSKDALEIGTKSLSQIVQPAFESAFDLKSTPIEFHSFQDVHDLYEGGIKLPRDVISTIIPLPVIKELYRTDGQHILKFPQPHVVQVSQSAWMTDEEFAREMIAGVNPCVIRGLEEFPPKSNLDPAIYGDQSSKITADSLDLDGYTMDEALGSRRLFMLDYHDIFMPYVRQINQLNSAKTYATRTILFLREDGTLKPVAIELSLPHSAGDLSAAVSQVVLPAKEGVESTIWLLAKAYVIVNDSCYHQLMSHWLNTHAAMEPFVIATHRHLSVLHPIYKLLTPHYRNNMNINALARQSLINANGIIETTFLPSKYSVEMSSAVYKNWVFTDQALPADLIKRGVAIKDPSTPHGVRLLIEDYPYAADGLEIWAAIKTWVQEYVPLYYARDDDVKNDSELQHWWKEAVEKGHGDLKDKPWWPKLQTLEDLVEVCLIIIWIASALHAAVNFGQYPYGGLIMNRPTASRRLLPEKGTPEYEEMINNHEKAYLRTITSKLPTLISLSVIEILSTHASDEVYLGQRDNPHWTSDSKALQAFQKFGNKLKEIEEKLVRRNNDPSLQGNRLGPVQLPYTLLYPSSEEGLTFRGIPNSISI
The assay can be described thus: Inhibition of Glycine max (soybean) lipoxygenase using sodium linoleate as substrate at 1 X 10^-4.

For assay [10], the system named is Radical scavenging activity. The assay can be described thus: Antioxidant activity assessed as DPPH radical scavenging activity at 1 X 10^-4 M after 60 min. It counts as functional. The method, boiled down:
(§2)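 Test compound was mixed with DPPH (0.05 and 0.1 mM) in ethanol. Absorbance at 517 nm was read after 20 and 60 min and compared with the NDGA standard, with ethanol as control. Each experiment was run at least in triplicate, and the SD of absorbance was <10% of the mean.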

In assay [11] the test system is Radical scavenging activity. Kind of assay: Antioxidant activity assessed as DPPH radical scavenging activity at 1 X 10^-4 M after 20 min. It counts as functional. The essentials:
as §2

The test system of assay [12] is Radical scavenging activity. The assay can be described thus: Antioxidant activity assessed as DPPH radical scavenging activity at 5 X 10^-5 M after 60 min. It counts as functional. The method, boiled down:
as §2
In general terms: Loss of DPPH colour is used to gauge radical scavenging.

Assay [13] relates to Radical scavenging activity. The assay can be described thus: Antioxidant activity assessed as DPPH radical scavenging activity at 5 X 10^-5 M after 20 min. The class given is functional. The essentials: as §2

For `CC(C(=O)NOCc1ccccc1)c1cccc(C(OC(=O)NOCc2ccccc2)c2ccccc2)c1` (stereo not drawn), the result (in the assay on Influenza A virus; in the assay on Influenza A virus (H1N1); in the assay with Feline coronavirus; in [1]; in the assay with Coxsackievirus B4 [2]; in the assay on Coxsackievirus B4 [3]) was inactive. In addition, the outcome (in assay [4]; with Human respirovirus 3; in assay [5]; in the assay on Vaccinia virus; with Human alphaherpesvirus 2; with Human alphaherpesvirus 1) was inactive. Further, the result (in the assay on Sindbis virus; with Punta Toro virus; in assay [6]) was inactive. Moreover, the inhibition in [7] was 99.3%; in assay [8] it was 49.2%; in assay [9] it was 40.8%; in assay [12], 5.6%; in [13], 3.4%. The inhibition result in assay [10] and in assay [11] was “inactive” in each case.
Regarding `Cc1c(C)c2c(c(C)c1O)CCC(C)(C(=O)O)O2` (stereo not drawn), the outcome (with Influenza A virus; in the assay with Influenza A virus (H1N1); with Feline coronavirus; in assay [1]; in the assay with Coxsackievirus B4 [2]; in the assay with Coxsackievirus B4 [3]) was inactive. For the same compound, the result (in assay [4]; in the assay with Human respirovirus 3; in [5]; in the assay on Vaccinia virus; in the assay on Human alphaherpesvirus 2; in the assay with Human alphaherpesvirus 1) was inactive. Also, the result (in the assay with Sindbis virus; with Punta Toro virus; in assay [6]) was inactive. Moreover, in assay [7], the inhibition is 63%.
As to `CC(C(=O)N1CCCC1)c1cccc(C(OC(=O)N2CCCC2)c2ccccc2)c1` (stereo not drawn), the outcome (in the assay with Influenza A virus; in the assay on Influenza A virus (H1N1); in the assay on Feline coronavirus; in assay [1]; in the assay with Coxsackievirus B4 [2]; in the assay with Coxsackievirus B4 [3]) was inactive. For the same compound, the result (in [4]; in the assay with Human respirovirus 3; in assay [5]; with Vaccinia virus; in the assay on Human alphaherpesvirus 2; in the assay with Human alphaherpesvirus 1) was inactive. In addition, the outcome (in the assay on Sindbis virus; with Punta Toro virus; in assay [6]) was inactive. For the same compound, the inhibition was 77.2% in assay [7]; 16.4% in assay [8]; 12.7% in assay [9]; 2.7% in assay [10]; 2.6% in [11]; 6.5% in assay [12]. Further, the inhibition in [13] is 5.7%.
As for `CC(Cc1ccc(O)c(O)c1)C(C)Cc1ccc(O)c(O)c1` (stereo not drawn), the result (with Influenza A virus; in the assay with Influenza A virus (H1N1); in the assay with Feline coronavirus; in assay [1]; with Coxsackievirus B4 [2]; in the assay with Coxsackievirus B4 [3]) was inactive. The outcome (in assay [4]; with Human respirovirus 3; in [5]; in the assay with Vaccinia virus; in the assay on Human alphaherpesvirus 2; with Human alphaherpesvirus 1) was inactive. Also, the result (in the assay on Sindbis virus; in the assay with Punta Toro virus; in assay [6]) was inactive. Moreover, the inhibition came to 97% in assay [10], 93% in assay [11], 83% in [12] and 81% in assay [13].
Turning to `O=C(O)/C=C/c1ccc(O)c(O)c1`, the result (in the assay with Influenza A virus; in the assay with Influenza A virus (H1N1); in the assay on Feline coronavirus; in [1]; in the assay on Coxsackievirus B4 [2]; in the assay with Coxsackievirus B4 [3]) was inactive. The outcome (in assay [4]; with Human respirovirus 3; in [5]; in the assay with Vaccinia virus; in the assay on Human alphaherpesvirus 2; in the assay with Human alphaherpesvirus 1) was inactive. Besides, the outcome (with Sindbis virus; in the assay with Punta Toro virus; in assay [6]) was inactive.
Consider `CONC(=O)OC(c1ccccc1)c1cccc(C(C)C(=O)NOC)c1` (stereo not drawn), for which the outcome (in the assay on Influenza A virus; in the assay on Influenza A virus (H1N1); with Feline coronavirus; in [1]; in the assay on Coxsackievirus B4 [2]; in the assay on Coxsackievirus B4 [3]) was inactive. Also, the outcome (in assay [4]; in the assay with Human respirovirus 3; in [5]; in the assay on Vaccinia virus; in the assay on Human alphaherpesvirus 2; in the assay on Human alphaherpesvirus 1) was inactive. The outcome (in the assay with Sindbis virus; in the assay on Punta Toro virus; in [6]) was inactive. Further, the inhibition in assay [7] is 61%; in [8] it was 2.5%; in [9], 26.9%; in [10], 3.2%; in [11], 1.8%; in assay [12] it was 4.1%. Besides, in assay [13], the inhibition entry is “inactive”.
Regarding `CCONC(=O)OC(c1ccccc1)c1cccc(C(C)C(=O)NOCC)c1` (stereo not drawn), the result (in the assay with Influenza A virus; with Influenza A virus (H1N1); in the assay with Feline coronavirus; in [1]; with Coxsackievirus B4 [2]; in the assay on Coxsackievirus B4 [3]) was inactive. Also, the outcome (in assay [4]; in the assay on Human respirovirus 3; in assay [5]; in the assay on Vaccinia virus; with Human alphaherpesvirus 2; with Human alphaherpesvirus 1) was inactive. In addition, the result (in the assay with Sindbis virus; in the assay on Punta Toro virus; in assay [6]) was inactive. The inhibition is 54.5% in assay [7]; 22.3% in [9]; 1.1% in assay [10]; 2.3% in [11]; 3.7% in assay [12]; 2.5% in assay [13]. Further, in assay [8], the inhibition result was “inactive”.

As usually defined, the inhibition is the share of the control response that was lost under treatment.
